# RGS4 pot = RGS4 potentiators or activators, primary screen, cell-based, HEK293 M3R inducible RGS4, calcium flux. hit rate 0.92% among 310,000. AID 463111, 2010. B-score at 10 µM. carbachol calcium flux Fluo4; hits give low values;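 active = B-score of the integrated calcium signal more than 4 SD below the library mean, with starting fluorescence not abnormally high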;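 note: negative B-score means reduced calcium response which marks RGS4 activation or potentiation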
#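 System – HEK293 FlpIn-TREx cells, stable M3R, doxycycline-inducible RGS4 · Reagent – ECmax carbachol challenge · Times – compound preincubation 20 min at room temperature before agonist · Technique – Fluo4 fluorescence kinetic imaging of calcium · Measure – B score of integrated Fluo4 ratio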
# MrgX1 allo act = positive allosteric modulators of MrgX1, primary screen, HEK293 cells, Fluo-4 calcium flux. Mas-related G-protein coupled receptor member X1 (Homo sapiens), Q96LB2. FDSS; hits give high values. B-score at 10 µM. hit rate 0.63% among 310,000;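 active = plate-corrected calcium response at least 3 library SD above typical, normal starting fluorescence, not activating the receptor alone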;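 note: compound read alongside a low EC10 to EC30 dose of BAM8-22 agonist; peak minus trough fluorescence over baseline measured at the second addition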
# Target sequence (Q96LB2 whole entry, looked up): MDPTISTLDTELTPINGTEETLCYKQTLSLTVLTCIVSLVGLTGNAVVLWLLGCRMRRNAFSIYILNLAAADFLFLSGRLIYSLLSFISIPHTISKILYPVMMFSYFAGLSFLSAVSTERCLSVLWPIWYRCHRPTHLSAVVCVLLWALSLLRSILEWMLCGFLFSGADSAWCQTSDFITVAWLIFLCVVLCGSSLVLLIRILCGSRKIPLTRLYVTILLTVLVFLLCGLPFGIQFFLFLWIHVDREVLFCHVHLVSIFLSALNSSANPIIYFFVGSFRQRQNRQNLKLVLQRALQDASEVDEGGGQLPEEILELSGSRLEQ
# MrgX1 antagonist = antagonists of human MrgX1 receptor, primary screen, HEK293 cells, Fluo-4 calcium flux. Mas-related G-protein coupled receptor member X1 (Homo sapiens), Q96LB2. BAM8-22 antagonism; hits give low values. B-score at 10 µM. hit rate 1.3% among 310,000. AID 588676, 2011;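 active = calcium-response B-score plate-corrected more than 3 library SD below zero, starting fluorescence within 5 deviations, no agonist response on first addition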;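 note: peak minus trough fluorescence over baseline after final BAM8-22 challenge near maximal dose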
# MrgX1 ag = agonists of human MrgX1 receptor, primary screen, HEK293 cells, Fluo-4 calcium flux. Fluo-4 calcium fluorescence, agonist mode; hits give high values. hit rate 0.44% among 310,000. Mas-related G-protein coupled receptor member X1 (Homo sapiens), Q96LB2. B-score at 10 µM;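 active = calcium response B-score plate-corrected fluorescence ratio at least 3 library SD, with starting fluorescence B-score inside 5 SD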
#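 Test system: Stable human MrgX1 HEK293 cell line | Schedule: Overnight plating before 1 h dye loading | Read-out basis: Baseline-normalised fluorescence change ratio, B-scored | Detection: Kinetic calcium dye fluorescence, Fluo-4 NW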
# RGS4 block = RGS4 inhibitors, primary screen, cell-based, HEK293 M3R inducible RGS4, calcium flux; B-score at 10 µM; Fluo-4 calcium flux; hits give high values; triggered by carbachol at its EC20; Regulator of G-protein signaling 4 (Homo sapiens), P49798; hit rate 0.45% among 310,000;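 active = B-score, a plate-corrected calcium signal, over three deviations above library mean, with baseline fluorescence within five deviations of library mean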;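 note: RGS4 expression induced by doxycycline in cells with stable M3 receptor; B-score is computed from the integrated fluorescence ratio over baseline after carbachol; higher B-score means a larger calcium signal and so more RGS4 inhibition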
# Target sequence (P49798 whole entry, looked up): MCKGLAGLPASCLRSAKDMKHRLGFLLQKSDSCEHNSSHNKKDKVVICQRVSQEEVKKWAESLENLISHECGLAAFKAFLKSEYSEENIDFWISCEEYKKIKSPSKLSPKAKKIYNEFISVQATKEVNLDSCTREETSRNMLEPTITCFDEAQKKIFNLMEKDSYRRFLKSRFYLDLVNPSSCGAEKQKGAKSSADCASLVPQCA
# MrgX1 PAM conf = MrgX1 positive allosteric modulators, duplicate retest, confirmation, HEK293 cells, Fluo-4 calcium flux; shares compounds with MrgX1 allo act; hit rate 13% among 1,200; Fluo-4 calcium fluorescence, FDSS; activation (ratio percentage), % at 10 µM;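 active = ratio at least 3 SD above the weak peptide control, stable starting fluorescence, no direct agonism earlier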;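 note: compound followed by low BAM8-22 agonist challenge near EC20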
# HEK293 Ca flux = nonspecific calcium signal in parental HEK293, confirmation, counter-screen for MrgX1 antagonist project, parental HEK293 cells, Fluo-4 calcium flux; fluorescence ratio F(max-min)/F0 at 10 µM; AID 624111, 2012; hit rate 2% among 4,000; shares compounds with MrgX1 antagonist; Fluo-4 calcium fluorescence, FDSS;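 active = duplicate-averaged calcium fluorescence ratio at least three times the standard deviation of buffer wells, a nonspecific response in parental cells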
# HEK293 Ca counter = calcium response in parental HEK293 cells, primary screen, counter-screen for MrgX1 allosteric activator project, cell-based, Fluo-4 calcium flux, duplicate | shares compounds with MrgX1 antagonist | Fluo-4 fluorescence ratio; hits give high values | fluorescence ratio F(max-min)/F0 at 10 µM | hit rate 0.4% among 4,000;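 active = calcium fluorescence ratio, averaged over duplicates, at least 3 SD of the buffer-well ratio, meaning a nonspecific response in receptor-free cells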;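 note: untransfected parental HEK293 lacking MrgX1 used as counterscreen for MrgX1 allosteric activators; fluorescence change taken during the second addition on a kinetic imager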
# HEK293 Ca cntr2 = calcium response in parental HEK293 cells, primary screen, counter-screen for MrgX1 agonist project, cell-based, Fluo-4 calcium flux, duplicate, agonist mode; shares compounds with MrgX1 antagonist; Fluo-4 calcium fluorescence (FDSS); hits give high values; fluorescence ratio F(max-min)/F0 at 10 µM; hit rate 8.7% among 4,000; AID 624115, 2012;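 active = calcium fluorescence ratio at least three times the spread of buffer wells, meaning a non-specific response in parental cells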
# Hits are given with their value; i = inactive; nt = no result given. In the library only some 3.5% were active in any assay of this set; here they are far more common.
SMILES,RGS4 pot,MrgX1 allo act,MrgX1 antagonist,MrgX1 ag,RGS4 block,MrgX1 PAM conf,HEK293 Ca flux,HEK293 Ca counter,HEK293 Ca cntr2
Cc1ccc(NC(=O)COC(=O)C2C3CC4OC(=O)C2C4C3)cc1 (stereo not drawn),i,26,i,i,i,i,i,i,i
Nc1c2c(nc3ccc(Br)cc13)N(c1ccccc1)CC2,nt,i,i,i,nt,nt,nt,nt,nt
CCC(=O)N(CCc1ccccc1)Cc1cc2cc(OC)ccc2[nH]c1=O,i,10,i,i,i,i,i,i,i
COc1ccccc1NC(=O)NNC(=O)c1ccc2c(c1)NC(=O)C(C)(C)O2,i,20,i,i,i,i,i,i,i
CCc1[nH]nc2c1C(c1ccc(C)o1)C(C#N)=C(N)O2 (stereo not drawn),i,7.6,i,i,i,i,i,i,i
CCc1ccc(S(=O)(=O)/N=C2\C=CC(=O)c3ccccc32)cc1,i,i,i,i,i,nt,nt,nt,nt
Cc1ccnn1CC(=O)N/N=C/c1ccc([N+](=O)[O-])s1,i,i,i,i,i,nt,nt,nt,nt
COc1cccc(C(=O)Nc2nnc(-c3ccc(Cl)cc3)o2)c1,i,8.38,i,i,i,i,i,i,i
Cc1cc2c(c(SCC(N)=O)n1)C(=O)OC2,i,6.7,i,i,i,i,i,i,i
C=C1c2cc(C)ccc2NC(=O)N1c1ccc(C)cc1,i,i,i,i,i,nt,nt,nt,nt
CCOc1ccccc1NC(=O)c1ccccc1NS(C)(=O)=O,i,23,i,i,i,79%,i,i,i
CCOc1ccc(S(=O)(=O)N2CCN(Cc3ccc4c(c3)OCO4)CC2)cc1Cl,i,i,i,i,i,nt,nt,nt,nt
COc1cc(/C=C2/C(=N)N3N=C(CC(=O)N4CCOCC4)SC3=NC2=O)ccc1OCc1ccccc1,i,19,i,i,i,12%,i,i,i
COc1ccccc1/C=C1\Cc2ccccc2C1=O,i,i,i,i,i,nt,nt,nt,nt
CN1CCN(C(c2ccccc2)c2ccc(Cl)cc2)CC1 (stereo not drawn),nt,i,i,i,nt,nt,nt,nt,nt
CCOc1cc(/C=C2/C(=N)N3C(=NC2=O)SN=C3S(=O)(=O)C(C)C)ccc1OC(=O)c1ccco1,i,37,i,i,i,41%,i,i,48
c1ccc(Sc2ccccn2)cc1,i,i,i,i,i,nt,nt,nt,nt
COc1ccc(CNc2oc(COc3ccccc3)nc2C#N)cc1,i,i,i,i,i,nt,nt,nt,nt
COc1ccc(C=O)cc1Cn1cnc2c(cnn2C)c1=O,i,i,i,i,i,nt,nt,nt,nt
NC(=O)c1oc2ccccc2c1NC(=O)C1CCCCC1,i,10,i,i,i,i,i,i,i
COc1ccccc1NC(=O)c1ccccc1NS(C)(=O)=O,i,11,i,i,i,i,i,i,i
CC(C)(C)OC(=O)NCCCCCc1nnc(SCc2ccccc2F)o1,i,i,i,i,i,nt,nt,nt,nt
O=C(Nc1ccc(F)c(Cl)c1)N1CCCC1,i,13,i,i,i,i,i,i,i
OCc1cn(-c2ccccc2)nc1-c1ccc2c(c1)OCCO2,i,39,i,i,i,21%,i,i,i
CCc1cc(C(=O)Nc2cc(S(=O)(=O)N(C)C)ccc2C)sc1C,i,8.4,i,i,i,i,i,i,i
SMILES,RGS4 pot,MrgX1 allo act,MrgX1 antagonist,MrgX1 ag,RGS4 block,MrgX1 PAM conf,HEK293 Ca flux,HEK293 Ca counter,HEK293 Ca cntr2
O=C(Cn1ccc2ccccc2c1=O)NCCC(=O)N1CCCCC1,i,i,i,i,i,nt,nt,nt,nt
COC(=O)c1c(NC(=O)CSc2nnc(-c3ccco3)n2C)sc(C)c1C,i,i,i,i,i,nt,nt,nt,nt
Cc1ccc(C)c(-c2nnc(NC(=O)c3ccc([N+](=O)[O-])o3)o2)c1,i,i,i,i,i,nt,nt,nt,nt
O=C(C1CCCN(S(=O)(=O)c2cccs2)C1)N1CCc2ccccc2C1 (stereo not drawn),i,9.6,i,i,i,i,i,i,i
O=C(NCCCNC(=O)c1ccc(-c2cc(Cl)ccc2Cl)o1)c1cnccn1,i,18,i,i,i,20%,i,i,i
Cc1nn(CC(=O)NCc2cccnc2)c(=O)c2ccccc12,i,i,i,i,i,nt,nt,nt,nt
CNc1nc(Sc2ccccc2)cc(C(F)(F)F)n1,i,21.5,i,i,i,i,i,i,i
COc1cc(C(=O)N/N=C/c2ccc3c(c2)c2ccccc2n3C)ccc1O,i,i,i,i,i,nt,nt,nt,nt
O=C(/C=C/c1ccco1)Nc1ccc2c(c1)OCO2,i,i,i,i,i,nt,nt,nt,nt
CC(=O)Nc1cccc(-c2nc3ccccc3[nH]2)c1,i,i,i,i,i,nt,nt,nt,nt
CC(C)(C)NC(=O)CSc1nc(-c2ccc(F)cc2)cs1,i,9.4,i,i,i,i,i,i,i
CCOC(=O)C1(Cc2ccc(Cl)cc2)CCN(CCCn2cccn2)CC1,i,i,i,i,i,nt,nt,nt,nt
COc1ccc(OC)c(CN2CCN(C(=O)c3ccc(NS(=O)(=O)c4cccc([N+](=O)[O-])c4)cc3)CC2)c1,i,20,i,i,i,38%,i,i,i
CCCCn1c(SCC(=O)Nc2cc(C)on2)nnc1-c1cccs1,i,6.8,i,i,i,i,i,i,i
Cc1cc(-c2nnnn2-c2ccc(C(F)(F)F)cc2)no1,i,6.98,i,i,i,i,i,i,i
Cc1c(Cl)c([N+](=O)[O-])nn1CCCC(=O)Nc1c(Cl)cccc1Cl,i,i,i,i,i,nt,nt,nt,nt
CC(C)c1ccc2occ(-c3nn[nH]n3)c(=O)c2c1,i,i,i,i,i,nt,nt,nt,nt

# Screening results (PubChem BioAssay)
